ChEMBL document CHEMBL3120154, “2-[N-Alkyl(R-phenyl)-aminomethyl]-3-phenyl-7-trifluoromethylquinoxalines as anticancer agents inhibitors of folate enzymes” (Eur J Med Chem, 2014)

How the values were obtained:
Type in all cases: functional
[1] = test system: M14; assay: Cytotoxicity against human M14 cells at 10^-5 M after 48 hrs by SRB assay; details: M14, 48 h, read-out: GI
Summary of the method: (§1)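 Run in the NCI 60-cell-line screen after a three-line prescreen. Cells got a 48 h drug exposure; viability/growth was estimated with the sulforhodamine B protein assay. Growth inhibition (I%) was recorded at 100, 10, 1, 0.1 and 0.01 micromolar. Percent growth is relative to untreated control cells, and negative values indicate cell kill.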

[2] = test system: SW-620; assay: Cytotoxicity against human SW620 cells at 10^-6 M after 48 hrs by SRB assay; details: SW-620, 48 h, read-out: GI
[3] = test system: LOX IMVI; assay: Cytotoxicity against human LOXIMVI cells at 10^-6 M after 48 hrs by SRB assay; details: read-out: GI; summary of the method: as §1
[4] = test system: COLO 205; assay: Cytotoxicity against human COLO205 cells at 10^-6 M after 48 hrs by SRB assay; details: COLO 205, 48 h, read-out: GI
Summary of the method: (§2)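 Run by NCI on its 60-line human tumor cell panel, after a three-cell-line prescreen. Cells were exposed to drug for 48 h over a 5-log range: 100, 10, 1, 0.1 and 0.01 micromolar. Growth was estimated by sulforhodamine B (SRB) protein staining. Percent growth inhibition (I%) was recorded at each concentration relative to untreated control cells.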

[5] = test system: M14; assay: Cytotoxicity against human M14 cells at 10^-6 M after 48 hrs by SRB assay; details: M14, 48 h, read-out: GI; summary of the method: as §1
[6] = test system: MDA-MB-231; assay: Cytotoxicity against human MDA-MB-231 cells at 10^-5 M after 48 hrs by SRB assay; details: MDA-MB-231, 48 h, read-out: GI; summary of the method: as §1
[7] = test system: NCI-H226; assay: Cytotoxicity against human NCI-H226 cells at 10^-5 M after 48 hrs by SRB assay; details: NCI-H226, 48 h, read-out: GI; summary of the method: as §1
[8] = Cytotoxicity against human OVCAR5 cells at 10^-5 M after 48 hrs by SRB assay; details: OVCAR-5, 48 h, read-out: GI
Summary of the method: (§3)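 Second-stage screen in the 60-cell-line human tumor panel at NCI, over a 5-log range (100, 10, 1, 0.1, 0.01 micromolar). Cells were exposed to drug for 48 h and growth was estimated with a sulforhodamine B protein stain. The value is percent growth inhibition at each concentration.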

[9] = test system: SK-MEL-5; assay: Cytotoxicity against human SK-MEL-5 cells at 10^-6 M after 48 hrs by SRB assay; details: SK-MEL-5, 48 h, read-out: GI; summary of the method: as §3
[10] = test system: NCI-H23; assay: Cytotoxicity against human NCI-H23 cells at 10^-5 M after 48 hrs by SRB assay; details: NCI-H23, 48 h, read-out: GI; summary of the method: as §1
[11] = test system: IGROV-1; assay: Cytotoxicity against human IGROV1 cells at 10^-5 M after 48 hrs by SRB assay; details: IGROV-1, 48 h, read-out: GI; summary of the method: as §1
[12] = test system: MDA-MB-435; assay: Cytotoxicity against human MDA-MB-435 cells at 10^-6 M after 48 hrs by SRB assay; details: MDA-MB-435, 48 h, read-out: GI; summary of the method: as §1
[13] = test system: RXF 393; assay: Cytotoxicity against human RXF393 cells at 10^-5 M after 48 hrs by SRB assay; details: RXF 393, 48 h, read-out: GI; summary of the method: as §3
[14] = test system: LOX IMVI; assay: Cytotoxicity against human LOXIMVI cells at 10^-5 M after 48 hrs by SRB assay; details: read-out: GI; summary of the method: as §1
[15] = test system: CAKI-1; assay: Cytotoxicity against human Caki1 cells at 10^-6 M after 48 hrs by SRB assay; details: CAKI-1, 48 h, read-out: GI; summary of the method: as §2
[16] = test system: MCF7; assay: Cytotoxicity against human MCF7 cells at 10^-5 M after 48 hrs by SRB assay; details: MCF7, 48 h, read-out: GI; summary of the method: as §1
[17] = test system: MOLT-4; assay: Cytotoxicity against human MOLT4 cells at 10^-5 M after 48 hrs by SRB assay; details: MOLT-4, 48 h, read-out: GI; summary of the method: as §1
[18] = test system: SNB-19; assay: Cytotoxicity against human SNB19 cells at 10^-6 M after 48 hrs by SRB assay; details: SNB-19, 48 h, read-out: GI
[19] = test system: HL-60(TB); assay: Cytotoxicity against human HL-60(TB) cells at 10^-6 M after 48 hrs by SRB assay; details: HL-60, 48 h, read-out: GI
Summary of the method: (§4)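 NCI 60-human-tumour-cell-line screen run over a 5-log dose range (100, 10, 1, 0.1 and 0.01 µM). Cells were exposed to drug for 48 h. Growth was estimated by sulforhodamine B protein staining. Values are percent growth inhibition at each concentration, relative to untreated control cells.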

[20] = test system: UACC-62; assay: Cytotoxicity against human UACC62 cells at 10^-5 M after 48 hrs by SRB assay; details: UACC-62, 48 h, read-out: GI
[21] = test system: SF-268; assay: Cytotoxicity against human SF268 cells at 10^-5 M after 48 hrs by SRB assay; details: SF-268, 48 h, read-out: GI; summary of the method: as §3
[22] = test system: DU-145; assay: Cytotoxicity against human DU145 cells at 10^-5 M after 48 hrs by SRB assay; details: DU-145, 48 h, read-out: GI; summary of the method: as §2
[23] = Cytotoxicity against human Hs578T cells at 10^-6 M after 48 hrs by SRB assay; details: Hs-578T, read-out: GI; summary of the method: as §2
[24] = test system: SNB-75; assay: Cytotoxicity against human SNB75 cells at 10^-6 M after 48 hrs by SRB assay; details: SNB-75, 48 h, read-out: GI
[25] = test system: HCT-116; assay: Cytotoxicity against human HCT116 cells at 10^-5 M after 48 hrs by SRB assay; details: HCT-116, 48 h, read-out: GI; summary of the method: as §2
[26] = test system: NCI-H522; assay: Cytotoxicity against human NCI-H522 cells at 10^-6 M after 48 hrs by SRB assay; details: NCI-H522, 48 h, read-out: GI; summary of the method: as §1
[27] = test system: TK-10; assay: Cytotoxicity against human TK10 cells at 10^-5 M after 48 hrs by SRB assay; details: TK-10, 48 h, read-out: GI
[28] = test system: SK-OV-3; assay: Cytotoxicity against human SKOV3 cells at 10^-6 M after 48 hrs by SRB assay; details: SK-OV-3, 48 h, read-out: GI; summary of the method: as §3
[29] = test system: SNB-75; assay: Cytotoxicity against human SNB75 cells at 10^-5 M after 48 hrs by SRB assay; details: SNB-75, 48 h, read-out: GI
[30] = test system: UACC-62; assay: Cytotoxicity against human UACC62 cells at 10^-8 M after 48 hrs by SRB assay; details: UACC-62, 48 h, read-out: GI
[31] = test system: OVCAR-8; assay: Cytotoxicity against human OVCAR8 cells at 10^-8 M after 48 hrs by SRB assay; details: OVCAR-8, 48 h, read-out: GI
[32] = test system: SK-MEL-5; assay: Cytotoxicity against human SK-MEL-5 cells at 10^-7 M after 48 hrs by SRB assay; details: SK-MEL-5, 48 h, read-out: GI
[33] = test system: HCC 2998; assay: Cytotoxicity against human HCC2998 cells at 10^-8 M after 48 hrs by SRB assay; details: HCC 2998, 48 h, read-out: GI
[34] = test system: SK-MEL-28; assay: Cytotoxicity against human SK-MEL-28 cells at 10^-8 M after 48 hrs by SRB assay; details: SK-MEL-28, 48 h, read-out: GI
[35] = test system: HL-60(TB); assay: Cytotoxicity against human HL-60(TB) cells at 10^-7 M after 48 hrs by SRB assay; details: HL-60, 48 h, read-out: GI; summary of the method: as §4

SMILES	inhibition of growth at 10 µM [1] [%]	inhibition of growth at 1 µM [2] [%]	inhibition of growth at 1 µM [3] [%]	inhibition of growth at 1 µM [4] [%]	inhibition of growth at 1 µM [5] [%]	inhibition of growth at 10 µM [6] [%]	inhibition of growth at 10 µM [7] [%]	inhibition of growth at 10 µM [8] [%]	inhibition of growth at 1 µM [9] [%]	inhibition of growth at 10 µM [10] [%]	inhibition of growth at 10 µM [11] [%]	inhibition of growth at 1 µM [12] [%]	inhibition of growth at 10 µM [13] [%]	inhibition of growth at 10 µM [14] [%]	inhibition of growth at 1 µM [15] [%]	inhibition of growth at 10 µM [16] [%]	inhibition of growth at 10 µM [17] [%]	inhibition of growth at 1 µM [18] [%]	inhibition of growth at 1 µM [19] [%]	inhibition of growth at 10 µM [20] [%]	also measured
C#CCN(Cc1nc2cc(C(F)(F)F)ccc2nc1-c1ccccc1)c1ccc(C)cc1	95	< 40	< 40	108	54	64	91	71	< 40	92	63	104	70	54	< 40	70	88	54	66	91	inhibition of growth at 10 µM [21]: 50%; inhibition of growth at 10 µM [22]: < 40%; inhibition of growth at 1 µM [23]: < 40%; inhibition of growth at 1 µM [24]: < 40%; inhibition of growth at 10 µM [25]: 79%; inhibition of growth at 1 µM [26]: 49%; inhibition of growth at 10 µM [27]: 54%; inhibition of growth at 1 µM [28]: < 40%; inhibition of growth at 10 µM [29]: 118%
CCN(Cc1nc2cc(C(F)(F)F)ccc2nc1-c1ccccc1)c1ccc(OC)c(OC)c1	17	< 40	< 40	< 40	< 40	36	32	< 40	< 40	34	13	< 40	102	23	19	25	44	< 40	< 40	24	inhibition of growth at 0.01 µM [30]: < 40%; inhibition of growth at 0.01 µM [31]: 11%; inhibition of growth at 0.1 µM [32]: < 40%; inhibition of growth at 10 µM [21]: 15%; inhibition of growth at 10 µM [22]: 26%; inhibition of growth at 0.01 µM [33]: < 40%; inhibition of growth at 1 µM [23]: < 40%; inhibition of growth at 1 µM [24]: < 40%; inhibition of growth at 10 µM [25]: 43%; inhibition of growth at 0.01 µM [34]: < 40%; inhibition of growth at 1 µM [26]: < 40%; inhibition of growth at 0.1 µM [35]: < 40%; inhibition of growth at 10 µM [27]: < 40%; inhibition of growth at 1 µM [28]: < 40%; inhibition of growth at 10 µM [29]: < 40%
